Ki data for eleven molecules are collected here from ChEMBL document CHEMBL1138885, “Further structural exploration of trisubstituted asymmetric pyran derivatives (2S,4R,5R)-2-benzhydryl-5-benzylamino-tetrahydropyran-4-ol and their corresponding disubstituted (3S,6S) pyran derivatives: a proposed pharmacophore model for high-affinity interaction with the dopamine, serotonin, and …” (J Med Chem, 2006).

Holding throughout (assay type): tissue-based
Experiment [1] addresses Norepinephrine transporter (Rattus norvegicus, UniProt Q9WTR4). Kind of experiment: Inhibition of NET-mediated [3H]NE uptake in rat cerebral cortex. In outline: (§1)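 [3H]DA, [3H]5-HT or [3H]NE accumulation measured; SERT and NET uptake in rat cerebral cortex. Nonspecific uptake defined with cocaine (DAT), citalopram (SERT) or desipramine (NET). Three to eight independent experiments in triplicate, mean ± SEM.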

Experiment [2] concerns the target T1, Sodium-dependent dopamine transporter (Rattus norvegicus, UniProt P23977). In words: Inhibition of DAT-mediated [3H]DA uptake in rat striatum. In outline: as §1
Experiment [3] has as its target T1, Sodium-dependent dopamine transporter. In words: Inhibition of [3H]WIN-35428 binding to rat striatum DAT. In outline:
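DAT radioligand binding with nonspecific binding defined by cocaine. Compounds dissolved in DMSO, diluted in 10% (v/v) DMSO, final 0.5% DMSO. At least five concentrations, each in triplicate, spaced evenly around the IC50.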

Experiment [4] deals with Sodium-dependent serotonin transporter (Rattus norvegicus, UniProt P31652). In words: Inhibition of SERT-mediated [3H]5-HT uptake in rat cerebral cortex. In outline: as §1
Sodium-dependent serotonin transporter, sequence (P31652 whole entry): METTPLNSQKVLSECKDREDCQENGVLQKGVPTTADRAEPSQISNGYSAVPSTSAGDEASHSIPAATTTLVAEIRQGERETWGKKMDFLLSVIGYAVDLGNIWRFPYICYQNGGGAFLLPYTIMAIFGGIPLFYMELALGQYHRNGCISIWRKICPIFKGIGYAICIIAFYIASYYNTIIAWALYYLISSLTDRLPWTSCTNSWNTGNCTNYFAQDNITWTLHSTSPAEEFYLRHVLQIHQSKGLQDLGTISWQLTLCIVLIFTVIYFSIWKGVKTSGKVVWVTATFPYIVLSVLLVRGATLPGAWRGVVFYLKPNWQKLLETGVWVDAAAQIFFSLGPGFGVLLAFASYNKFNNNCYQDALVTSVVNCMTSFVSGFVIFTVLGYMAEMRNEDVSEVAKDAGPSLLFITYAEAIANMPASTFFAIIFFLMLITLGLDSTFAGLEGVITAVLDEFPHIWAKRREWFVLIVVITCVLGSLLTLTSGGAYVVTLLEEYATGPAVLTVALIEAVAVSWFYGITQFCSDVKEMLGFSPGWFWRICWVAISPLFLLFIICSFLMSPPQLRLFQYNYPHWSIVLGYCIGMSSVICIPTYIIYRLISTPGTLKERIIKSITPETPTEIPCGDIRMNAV

Norepinephrine transporter, sequence (Q9WTR4 whole entry): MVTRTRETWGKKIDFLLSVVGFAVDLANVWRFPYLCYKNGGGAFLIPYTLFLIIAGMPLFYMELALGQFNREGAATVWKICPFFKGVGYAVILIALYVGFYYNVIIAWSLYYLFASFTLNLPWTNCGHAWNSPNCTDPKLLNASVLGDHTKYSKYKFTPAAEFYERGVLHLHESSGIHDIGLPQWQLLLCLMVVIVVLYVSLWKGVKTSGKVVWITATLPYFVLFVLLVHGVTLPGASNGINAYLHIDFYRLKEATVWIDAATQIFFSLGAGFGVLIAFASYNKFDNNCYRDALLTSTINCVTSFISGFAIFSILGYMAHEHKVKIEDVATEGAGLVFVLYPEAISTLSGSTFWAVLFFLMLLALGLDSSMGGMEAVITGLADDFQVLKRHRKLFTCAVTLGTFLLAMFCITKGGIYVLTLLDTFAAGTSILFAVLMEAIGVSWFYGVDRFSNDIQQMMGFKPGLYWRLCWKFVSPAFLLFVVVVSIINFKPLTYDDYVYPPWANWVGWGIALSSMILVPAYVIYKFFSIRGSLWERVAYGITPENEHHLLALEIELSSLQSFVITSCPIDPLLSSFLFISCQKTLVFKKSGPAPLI
T1 sequence (P23977 whole entry): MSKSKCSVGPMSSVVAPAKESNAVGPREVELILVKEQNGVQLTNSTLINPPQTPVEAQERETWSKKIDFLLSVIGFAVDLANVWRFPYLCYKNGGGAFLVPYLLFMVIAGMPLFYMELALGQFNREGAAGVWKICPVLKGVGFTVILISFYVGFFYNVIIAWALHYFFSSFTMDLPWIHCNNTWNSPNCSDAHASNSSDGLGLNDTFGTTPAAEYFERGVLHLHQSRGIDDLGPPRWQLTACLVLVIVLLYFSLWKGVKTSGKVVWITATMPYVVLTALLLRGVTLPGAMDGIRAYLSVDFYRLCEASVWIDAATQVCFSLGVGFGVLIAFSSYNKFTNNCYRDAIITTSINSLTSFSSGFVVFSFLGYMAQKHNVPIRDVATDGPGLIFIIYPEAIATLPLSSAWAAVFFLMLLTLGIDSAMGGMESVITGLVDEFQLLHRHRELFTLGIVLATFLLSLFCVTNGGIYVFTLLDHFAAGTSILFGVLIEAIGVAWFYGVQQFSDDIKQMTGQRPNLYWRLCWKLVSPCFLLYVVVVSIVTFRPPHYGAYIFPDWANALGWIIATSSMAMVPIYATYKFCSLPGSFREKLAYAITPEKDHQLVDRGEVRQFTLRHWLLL

In the case of `Oc1ccc(CN[C@@H]2CO[C@H](C(c3ccccc3)c3ccccc3)C[C@H]2O)cc1`, in experiment [1], the Ki turned out to be 10.4 nM.
For `O=[N+]([O-])c1ccc(CN[C@H]2CC[C@@H](C(c3ccccc3)c3ccccc3)OC2)cc1`, the figures for the Ki in experiment [2] and in experiment [3] were 34.6 nM and 38.4 nM, respectively.
For the molecule `Oc1ccc(CN[C@@H]2CC[C@H](C(c3ccccc3)c3ccccc3)OC2)cc1`, the inhibition constant Ki in experiment [4] worked out at 187 nM; in experiment [2] it was 67.4 nM; in experiment [3], 114 nM.
Consider `c1ccc(C(c2ccccc2)[C@H]2CC[C@@H](NCc3ccc4[nH]ccc4c3)CO2)cc1`, for which the Ki came out at 11.8 nM in experiment [4], 15.6 nM in experiment [1], 142 nM in experiment [2] and 467 nM in experiment [3].
In experiment [1], `Oc1ccc(CN[C@H]2CO[C@@H](C(c3ccccc3)c3ccccc3)C[C@@H]2O)cc1` yielded a Ki of 94.4 nM.
As for `O=[N+]([O-])c1ccc(CN[C@@H]2CC[C@H](C(c3ccccc3)c3ccccc3)OC2)cc1`, the inhibition constant Ki is 59.9 nM in experiment [2] and 64.6 nM in experiment [3].
In the case of `O[C@H]1C[C@H](C(c2ccccc2)c2ccccc2)OC[C@@H]1NCc1ccc2[nH]ccc2c1`, the results for the Ki in experiment [1], in experiment [2] and in experiment [3] were 13.2 nM, 184 nM and 399 nM, respectively.
Take `c1ccc(C(c2ccccc2)[C@@H]2CC[C@H](NCc3ccc4[nH]ccc4c3)CO2)cc1`: the inhibitory constant (Ki) in experiment [4] stood at 14.5 nM; in experiment [1] it was 6.56 nM; in experiment [2] it was 214 nM; in experiment [3] it was 338 nM.
On to `O[C@@H]1C[C@@H](C(c2ccccc2)c2ccccc2)OC[C@H]1NCc1ccc2[nH]ccc2c1`, for which the inhibition constant Ki is 2.13 nM in experiment [1], 120 nM in experiment [2] and 570 nM in experiment [3].
Take `O[C@@H]1C[C@@H](C(c2ccccc2)c2ccccc2)OC[C@H]1NCc1ccccc1`: the Ki in experiment [4] was found to be 707 nM; in experiment [2], 446 nM; in experiment [3], 1500 nM.
The like results for `Oc1ccc(CN[C@H]2CC[C@@H](C(c3ccccc3)c3ccccc3)OC2)cc1` were, in that order, 37.7 nM, 85 nM and 226 nM.

For orientation: Ki means the dissociation constant of the complex between target and ligand, obtained from inhibition or displacement. The low end stands for higher affinity, the high end for lower affinity.
